Reference: ChEMBL document CHEMBL4011621, “A Novel Series of Highly Potent Small Molecule Inhibitors of Rhinovirus Replication” (J Med Chem, 2017)

Legend:
rhinovirus B14 = assay: Antiviral activity against Human rhinovirus B14 infected in human H1HeLa cells assessed as protection against virus induced cytopathic effect after 3 days by MTT assay; assay type: functional, cell-based; settings: Rhinovirus B, H1-HeLa, 72 h
rhinovirus A21 = assay: Antiviral activity against Human rhinovirus A21 infected in human H1HeLa cells assessed as protection against virus induced cytopathic effect after 3 days by MTT assay; assay type: functional, cell-based; settings: Rhinovirus A, H1-HeLa, 72 h
Summary of the method: (§1)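 CPE-reduction assay in H1HeLa cells plated 2 d before. Equal volumes of virus and compound were added and held at 33 °C for 3 d under CO2. Supernatant was removed, then MTT was added for 1 h at 37 °C. Formazan was dissolved and read at 540 nm against a 690 nm reference. Survival was scaled between uninfected untreated wells (100%) and virus-only wells (0%); mean ± SD, three experiments.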

[1] = Cytotoxicity against human H1HeLa cells assessed as decrease in cell viability after 3 days by MTT assay; assay type: cell-based, H1-HeLa
[2] = Antiviral activity against Human rhinovirus A71 infected in human H1HeLa cells assessed as protection against virus induced cytopathic effect after 3 days by MTT assay; assay type: functional, cell-based; settings: Rhinovirus A, H1-HeLa, 72 h; summary of the method: as §1
Poliovirus 3 = assay: Antiviral activity against Human poliovirus 3 infected in human HeLa cells assessed as protection against virus induced cytopathic effect after 2 days by MTT assay; assay type: functional, cell-based; settings: Enterovirus C, 48 h
Summary of the method: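 HeLa cells; MTT-based CPE reduction. Virus and compound added in equal volumes, incubated 37 °C for 2 d in CO2. Supernatant removed, MTT 1 h at 37 °C, formazan dissolved, absorbance 540 nm (690 nm reference). Uninfected untreated wells = 100% survival, virus-only = 0%. EC50 = 50% inhibition; means ± SD, three experiments.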

[3] = Cytotoxicity aganist human HeLa cells assessed as decrease in cell viability after 2 days by MTT assay; assay type: cell-based
[4] = Selectivity index, ratio of CC50 for human H1HeLa cells to EC50 for Human rhinovirus B14 infected in human H1HeLa cells; assay type: toxicity, cell-based; settings: read-out: Ratio CC50/EC50
Summary of the method: (§2)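 H1HeLa cells plated 2 d ahead; virus plus compound (equal volumes) incubated 33 °C, 3 d, CO2. MTT 1 h at 37 °C, A540/A690. Survival scaled between uninfected untreated (100%) and virus-only (0%) wells to give EC50. CC50 = 50% cell death by MTT in H1HeLa. SI = CC50/EC50; at least three independent experiments.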

[5] = Selectivity index, ratio of CC50 for human H1HeLa cells to EC50 for Human rhinovirus A21 infected in human H1HeLa cells; assay type: toxicity, cell-based; settings: read-out: Ratio CC50/EC50; summary of the method: as §2
[6] = Selectivity index, ratio of CC50 for human H1HeLa cells to EC50 for Human rhinovirus A71 infected in human H1HeLa cells; assay type: toxicity, cell-based; settings: read-out: Ratio CC50/EC50; summary of the method: as §2
[7] = Selectivity index, ratio of CC50 for human HeLa cells to EC50 for human poliovirus 3 infected in human HeLa cells; assay type: toxicity, cell-based; settings: read-out: Ratio CC50/EC50
Summary of the method: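 SI = CC50/EC50 in HeLa cells. CC50 = 50% cell death by MTT. EC50 = 50% inhibition of PV3 CPE by MTT after 2 d at 37 °C, survival scaled to uninfected (100%) and virus-only (0%) wells. At least three independent experiments.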

Row | SMILES | EC50 (rhinovirus B14) | EC50 (rhinovirus A21) | CC50 at 72 h [1] | EC50 [2] | EC50 (Poliovirus 3) | CC50 at 48 h [3] | selectivity ratio [4] | selectivity ratio [5] | selectivity ratio [6] | selectivity ratio [7]
1 | CCOC(=O)c1sc2cc(Oc3ccnc(C(=O)NC)c3)ccc2c1N | > 0.11 µM | > 0.11 µM | 0.11 µM | > 0.11 µM | > 0.45 µM | 0.45 µM |  |  |  | 
2 | CCOC(=O)c1ccc2ccc(Oc3ccnc(C(=O)NC)c3)cc2n1 | 56.6 µM | 44.3 µM | > 100 µM | 1.3 µM | 1.9 µM | > 100 µM | > 1.8 | > 2.3 | > 77 | > 53
3 | CNC(=O)c1ccc(Oc2ccc3c(C)c(C(=O)OC(C)C)sc3c2)cn1 | > 7.6 µM | 3.3 µM | 7.6 µM | 1.7 µM | > 12.9 µM | 12.9 µM |  | 2.3 | 4.5 | 
4 | CNC(=O)c1cc(Oc2ccc3ccc(C(=O)OC)cc3c2)ccn1 | 11 µM | 2 µM | 53.5 µM | 1.6 µM | 0.044 µM | 33.8 µM | 4.9 | 27 | 33 | 770
5 | CCOC(=O)c1sc2cc(Oc3ccnc(C(=O)OC)c3)ccc2c1C | > 24.9 µM | > 24.9 µM | 24.9 µM | 15 µM | > 26.2 µM | 26.2 µM |  |  | 1.7 | 
6 | CCOC(=O)c1cc2ccc(O)cc2s1 | > 52.3 µM | > 52.3 µM | 52.3 µM | 8.9 µM | > 46.9 µM | 46.9 µM |  |  | 5.9 | 
7 | CCOC(=O)c1cc2ccc(Oc3ccnc(C(=O)NC)c3)c(Cl)c2s1 | 12.4 µM | 7.7 µM | > 100 µM | 0.2 µM | 58.7 µM | > 100 µM | > 8.1 | > 13 | > 500 | > 1.7
8 | CNC(=O)c1cc(Oc2ccc3cc(C(=O)OC)sc3c2)ccn1 | > 100 µM | 75.6 µM | > 100 µM | 4.6 µM | > 68.3 µM | 68.3 µM |  | > 1.3 | > 22 | 
9 | CCC(C)OC(=O)c1ccc2ccc(Oc3ccnc(C(=O)NC)c3)cc2c1 (stereo not given) | > 16 µM | 0.41 µM | 16 µM | 0.013 µM | 0.35 µM | 9 µM |  | 39 | 1200 | 26
10 | CCOC(=O)c1cc2ccc(Oc3ccnc(C(=O)NC)c3)cc2o1 | > 100 µM | 66 µM | > 100 µM | 1.4 µM | > 100 µM | > 100 µM |  | > 1.5 | > 71 | 
11 | CCOC(=O)c1sc2cc(Oc3ccnc(C(=O)NC)c3)ccc2c1Cl | 11.7 µM | 1.7 µM | 46.9 µM | 2.7 µM | > 45.6 µM | 45.6 µM | 4 | 28 | 17 | 
12 | CCOC(=O)c1sc2cc(OC)ccc2c1C | > 100 µM | > 100 µM | > 100 µM | 3.8 µM | 1.8 µM | > 100 µM |  |  | > 26 | > 56
13 | CNC(=O)c1cc(Oc2ccc3ccc(C(=O)Oc4ccccc4)cc3c2)ccn1 | > 100 µM | > 100 µM | > 100 µM | 8.27 µM | 60.1 µM | > 100 µM |  |  | > 12 | > 1.7
14 | CCOC(=O)c1cc2cc(Oc3ccnc(C(=O)NC)c3)ccc2cc1O | > 100 µM | 0.41 µM | > 100 µM | 0.29 µM | 0.18 µM | > 100 µM |  | > 240 | > 340 | > 560
15 | CCOC(=O)c1sc2cc(Oc3ccnc(C(=O)NC)c3)ccc2c1CC | 13.5 µM | 0.21 µM | 35.2 µM | 1.3 µM | > 16.7 µM | 16.7 µM | 2.6 | 170 | 27 | 
16 | CNC(=O)c1cc(Oc2ccc3c(C)c(C(=O)OCc4ccccc4)sc3c2)ccn1 | > 18.8 µM | 0.55 µM | 18.8 µM | 1.4 µM | 0.34 µM | 18.1 µM |  | 34 | 13 | 53
17 | CCOC(=O)c1sc2cc(Oc3ccccc3)ccc2c1C | > 100 µM | 1 µM | > 100 µM | 1.7 µM | > 47.6 µM | 47.6 µM |  | > 100 | > 59 | 
18 | CCOC(=O)c1cc2ccc(Oc3ccccc3)cc2s1 | 68.6 µM | 51.1 µM | > 100 µM | 2.8 µM | > 90.1 µM | 90.1 µM | > 1.5 | > 2 | > 36 | 
19 | CCOC(=O)c1sc2cc(O)ccc2c1C | > 82 µM | > 82 µM | 82 µM | > 82 µM | 9.4 µM | 46.6 µM |  |  |  | 5
20 | COc1ccc(OCc2ccc(COc3c(Cl)cccc3Cl)cc2)c(Cl)c1 | > 100 µM | 2 µM | > 100 µM | 0.25 µM | 0.08 µM | 16 µM |  | > 50 | > 400 | 200
21 | CNC(=O)c1cc(Oc2ccc3c(C)c(C(=O)OC(C)C)[nH]c3c2)ccn1 | > 14.6 µM | 2.5 µM | 14.6 µM | 1.9 µM | 0.072 µM | 8.4 µM |  | 5.8 | 7.7 | 120
22 | CCOC(=O)c1cc2ccc(OC)cc2s1 | > 70.9 µM | > 70.9 µM | 70.9 µM | 5.1 µM | 13.1 µM | 44.4 µM |  |  | 14 | 3.4
23 | CNC(=O)c1cc(Oc2ccc3c(C)c(C(=O)O)sc3c2)ccn1 | > 100 µM | > 100 µM | > 100 µM | > 100 µM | > 100 µM | > 100 µM |  |  |  | 
24 | CCOC(=O)c1cc2ccc(Oc3ccncc3)cc2s1 | > 42.4 µM | > 42.4 µM | 42.4 µM | 7.3 µM | > 43.9 µM | 43.9 µM |  |  | 5.8 | 
25 | CNC(=O)c1cc(Oc2ccc3c(C)c(C(=O)N(C)C)sc3c2)ccn1 | > 42.5 µM | > 42.5 µM | 42.5 µM | > 42.5 µM | > 44.4 µM | 44.4 µM |  |  |  | 
26 | CCNC(=O)c1sc2cc(Oc3ccnc(C(=O)NC)c3)ccc2c1C | > 100 µM | > 100 µM | > 100 µM | > 100 µM | > 100 µM | > 100 µM |  |  |  | 
